SENP8 block-1: SENP8 protease inhibition; purified SENP8, Z-RLRGG-aminoluciferin cleavage, luminescence; 1.2% of 330,000 active; inhibition, % at 10 µM; Q96LD8; in the data active = inhibition above about 50%
Target sequence (Q96LD8 whole entry, looked up): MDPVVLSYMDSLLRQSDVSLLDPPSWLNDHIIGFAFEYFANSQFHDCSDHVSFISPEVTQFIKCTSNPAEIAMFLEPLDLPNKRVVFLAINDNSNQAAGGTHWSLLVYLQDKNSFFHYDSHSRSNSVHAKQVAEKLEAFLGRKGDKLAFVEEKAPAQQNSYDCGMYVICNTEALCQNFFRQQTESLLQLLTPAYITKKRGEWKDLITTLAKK
UBC13 inh: human UBC13 polyubiquitination inhibition. UBC13 polyubiquitin chain formation, TR-FRET. inhibition, % at 20 µM. 0.47% of 330,000 active. AID 485273; in the data active = inhibition above about 45%, passing the limit was not always enough
Target sequence (P61088 whole entry, looked up): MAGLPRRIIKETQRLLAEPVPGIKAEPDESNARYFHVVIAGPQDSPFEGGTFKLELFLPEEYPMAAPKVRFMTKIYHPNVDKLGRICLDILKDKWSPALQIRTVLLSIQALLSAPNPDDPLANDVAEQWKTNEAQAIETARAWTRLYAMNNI
SENP6 inh: blocks the human protease SENP6 | Recombinant SENP6 catalytic domain, aminoluciferin luminescence | inhibition, % at 10 µM | 1.8% of 330,000 active | AID 2599;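 active = inhibition above about 50% at the single tested dose, limit read from the data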;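 also: plate controls were DMSO wells with enzyme for no effect and DMSO wells lacking enzyme for full effect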
SENP7 block: inhibitors of human SENP7 protease; Q9BQF6; recombinant SENP7, Z-RLRGG-aminoluciferin luminescence, 40 min; inhibition, % at 5 µM; 1.5% of 330,000 active; AID 434973;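 active = inhibition above about 50% at the single test dose, limit read from the data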;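 also: plate controls were DMSO with enzyme for no effect and no enzyme buffer wells for full effect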
SENP8 block-2: inhibitors of human SENP8 protease. AID 602440. Q96LD8. recombinant SENP8, Nedd8 substrate fluorescence. 0.64% of 360,000 active. inhibition, % at 20 µM; in the data active = inhibition mostly above about 40%, no sharp cut-off; inactive = mostly below about 27%
Apaf1 inhib: human Apaf-1 inhibition. O14727. reconstituted apoptosome caspase-3 activity, DEVD-Rh110 fluorescence. inhibition, % at 20 µM. 0.71% of 330,000 active; active = inhibition of at least 40% at 20 µM;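 also: plate controls were DMSO wells for no effect and DEVD-CHO caspase inhibitor wells for full effect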
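Material: reconstituted apoptosome with Apaf-1, cytochrome c, caspase-9, procaspase-3, dATP / Buffer or medium: pH 7.5 Hepes buffer with CHAPS, BSA, DTT / Also added: cytochrome c with DEVD-Rh110 / Schedule: compound with Apaf-1, dATP, procaspase-3 30 min, then 50 min reaction, room temperature / Technique: rhodamine 110 fluorescence at Ex 480/Em 540 nm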
SENP8 conf: human SENP8 inhibition, confirmed | 40% of 6,200 active | AID 488912 | inhibition, % at 12.5 µM | Recombinant SENP8, Z-RLRGG-aminoluciferin luminescence, 60 min | shares compounds with SENP7 block;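 active = mean inhibition across replicates above about 50%, limit read from the data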
SENP6 conf: confirmation of human SENP6 protease inhibitors | shares compounds with SENP7 block | recombinant SENP6, Z-RLRGG-aminoluciferin luminescence | inhibition, % at 12.5 µM | 58% of 6,200 active
SENP7 conf: human SENP7 inhibition, confirmed; shares compounds with SENP7 block; inhibition, % at 12.5 µM; 69% of 6,200 active; recombinant SENP7, Z-RLRGG-aminoluciferin luminescence, 40 min
Casp3 SENP sel: caspase-3 inhibition (SENP selectivity assay); shares compounds with SENP7 block; purified caspase-3, Z-DEVD-aminoluciferin luminescence, 60 min; inhibition, % at 12.5 µM; 60% of 6,200 active;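 active = mean inhibition above about 50%, limit read from the data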;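 also: plate controls were enzyme with DMSO for no effect and wells without caspase-3 for full effect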
Luc interf: counter-screen for SENP inhibitors: luminescence interference | shares compounds with SENP7 block | Pre-incubated SENP8/Z-RLRGG-aminoluciferin, luciferase luminescence interference | inhibition, % at 12.5 µM | 39% of 6,200 active;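 active = mean inhibition above about 50% when retested at one dose, limit read from the data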;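 also: plate controls were DMSO wells with completed reaction for no effect and substrate without enzyme for full effect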
* marks the source's active call; other numbers are inactive results. Shown are actives, neighbours in structure and some others; about 3% of the full set was active somewhere.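 The calls were made as follows, unless noted: active = mean inhibition above about 50% in the one-dose retest (limit read from the data); inactive = the rest.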

What do the screens show for `COc1ccc(NC(=O)OC(C)C)cc1`?
SENP8 block-1: 30; UBC13 inh: -6; SENP6 inh: 55*; SENP7 block: 25; SENP8 block-2: 32; Apaf1 inhib: 1; SENP8 conf: 24; SENP6 conf: 34; SENP7 conf: 71*; Casp3 SENP sel: 75*; Luc interf: 35

What do the screens show for `CCCS(=O)(=O)NC(=O)C1(C)CCN(C(=O)c2ccc(C(F)(F)F)nc2C)C1` (stereo not given)?
SENP8 block-2: 13

How did c1ccc2sc(Nc3nc4cc5c(cc4s3)OCO5)nc2c1 do in these assays?
SENP8 block-1: -11; UBC13 inh: -11; SENP6 inh: 25; SENP7 block: 64*; SENP8 block-2: -328; Apaf1 inhib: 11; SENP8 conf: 5; SENP6 conf: 12; SENP7 conf: 36; Casp3 SENP sel: 22; Luc interf: 10

How did Oc1ccc(C=NNC(=S)Nc2cccnc2)nc1 do in these assays?
SENP8 block-2: -438

What do the screens show for `CN(C)c1ccc(-c2nc3ccccc3n2C)cc1`?
SENP8 block-1: 89*; UBC13 inh: 5; SENP6 inh: 91*; SENP7 block: 96*; SENP8 block-2: -261; Apaf1 inhib: -5; SENP8 conf: 96*; SENP6 conf: 98*; SENP7 conf: 102*; Casp3 SENP sel: 98*; Luc interf: 96*

Results for CCOc1ccc(C(=O)O/N=C(\N)c2ccccn2)cc1 ?
SENP8 block-1: 97*; UBC13 inh: 2; SENP6 inh: 98*; SENP7 block: 100*; SENP8 block-2: 7; Apaf1 inhib: -7; SENP8 conf: 98*; SENP6 conf: 99*; SENP7 conf: 102*; Casp3 SENP sel: 98*; Luc interf: 73*

Results for O=c1c2c(nc3cc(-c4ccc(F)cc4)[nH]n13)CCCC2 ?
SENP8 block-1: 38; UBC13 inh: -2; SENP6 inh: 54*; SENP7 block: 55*; SENP8 block-2: -71; Apaf1 inhib: 1; SENP8 conf: -2; SENP6 conf: 8; SENP7 conf: 22; Casp3 SENP sel: 37; Luc interf: 5

Results for OCc1ccc(N=Nc2ccccc2)cc1 ?
SENP8 block-1: 24; UBC13 inh: -8; SENP6 inh: 43; SENP7 block: 55*; SENP8 block-2: 20; Apaf1 inhib: 5; SENP8 conf: 35; SENP6 conf: 35; SENP7 conf: 74*; Casp3 SENP sel: 52*; Luc interf: 53*

What do the screens show for `Nc1cccc(-c2nc3ccc(C(=O)c4ccccc4)cc3[nH]2)c1`?
SENP8 block-1: 71*; UBC13 inh: -8; SENP6 inh: 85*; SENP7 block: 81*; SENP8 block-2: -24; Apaf1 inhib: 11; SENP8 conf: 80*; SENP6 conf: 76*; SENP7 conf: 93*; Casp3 SENP sel: 63*; Luc interf: 83*

How did COc1ccccc1CN(C)C[C@@H]1OCc2cnnn2CCCC(=O)N([C@@H](C)CO)C[C@H]1C do in these assays?
SENP8 block-2: 6

How did CCCCCCCCCCCCCCCC[n+]1ccccc1 do in these assays?
SENP8 block-2: 13
